Compound activity as filed in PubChem BioAssay.
CHOP inhibitor: inhibitors of CHOP induction in ER stress response; inhibition, % at 10 µM; 220,000 tested, 3.8% active; CHO-K1 CHOP-promoter luciferase, tunicamycin-induced, 15-18 h;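 active = compounds that reduced the stress-induced luciferase reporter signal by more than about 70% of percent inhibition, limit read from the data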;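 also: 0% = tunicamycin plus vehicle and 100% = wells without tunicamycin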
Gli-Sufu block: Gli-Sufu pathway antagonism; Sufu-KO-LIGHT fibroblasts, Gli luciferase reporter luminescence; 340,000 tested, 0.74% active; inhibition, % at 5 µM;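 active = inhibition above about 55%, limit read from the data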;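 also: 0% = DMSO-treated cells and 100% = wells with medium but no cells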
697 NFkB inh: inhibitors of the PMA/ionomycin-induced NF-kB reporter in 697 B cells; inhibition, % at 4 µM; AID 435022; 330,000 tested, 0.33% active; 697 B-cell NF-kB luciferase reporter, 16 h; in the data active = inhibition above about 35%
Jurkat NFkB inh: lowers PMA/ionomycin-induced NF-kB signal in Jurkat cells | PMA/ionomycin-induced NF-kB luciferase reporter, luminescence | inhibition, % at 4 µM | 330,000 tested, 0.53% active; in the data active = inhibition above about 50%
UPR XBP1 act: adaptive UPR (XBP1) activation; CHO-XBP1 luciferase reporter, IRE1-XBP1 UPR activation, luminescence; percent of tunicamycin response, DMSO as zero; activation, % at 20 µM; 330,000 tested, 0.33% active;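 active = versus positive control, 20 µM dose yields 30% or more activation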;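 also: 100% = tunicamycin at 10 µg/mL and 0% = DMSO only wells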
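Material: CHO-XBP1 cells stably carrying IRE1-XBP1-driven luciferase reporter / Amount: 1000 cells per well / Compound: 20 µM, 1% DMSO / Times: 6 h treatment, 37 °C / Detection: luciferase luminescence / Measure: % activation of reporter signal versus tunicamycin and DMSO controls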
CHOP UPR activ: apoptotic UPR (CHOP) activation; CHO-CHOP luciferase reporter, luminescence; percent of tunicamycin response over DMSO baseline; activation, % at 10 µM; 330,000 tested, 0.34% active; AID 449763;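 active = at 10 µM dose, activation of 40% or more, normalized to positive control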;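 also: 100% = tunicamycin at 10 µg/mL and 0% = DMSO alone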
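Evaluation: % reporter activation, DMSO baseline versus tunicamycin full activation; System: CHO-CHOP luciferase reporter cell line; Input: 500 cells/well; Incubation: 6 h compound treatment, 37 °C; Measured by: Steady-Glo luciferase luminescence; Dosing: one dose, 10 µM in 0.5% DMSO; Buffer or medium: F12 medium, 10% FBS; Benchmarks: positive tunicamycin 10 µg/mL, negative DMSO alone.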
697 NFkB conf: inhibitors of the PMA/ionomycin-induced NF-kB reporter in 697 B cells, retest. 697 B-cell NF-kB luciferase, 16 h. 2,000 tested, 35% active. inhibition, % at 4 µM. AID 449746. shares compounds with 697 NFkB inh; in the data active = inhibition mostly above about 28%, no sharp cut-off; inactive = mostly below about 22%
CHOP UPR conf: apoptotic UPR (CHOP) activation, confirmed; 1,000 tested, 64% active; activation, % at 10 µM; CHO-CHOP cells, CHOP-luciferase reporter luminescence; percent of tunicamycin response, DMSO as zero; shares compounds with CHOP UPR activ; in the data active = activation above about 33%;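 also: 0% = DMSO wells and 100% = tunicamycin 10 µg/mL wells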
* hit, by the source's call; i = inactive; / = no result shown. Compounds with a hit are over-represented: about 3.9% of the library has one in this group of screens.

SMILES	CHOP inhibitor	Gli-Sufu block	697 NFkB inh	Jurkat NFkB inh	UPR XBP1 act	CHOP UPR activ	697 NFkB conf	others
CC(=O)Nc1ccc(NC(=O)CSc2nnc(-c3cccs3)n2N)cc1	/	3.3	39.9*	18.7	-2.7	0.7	-1.4
COc1ccc(OC)c(NC(=O)C(CCSC)NS(=O)(=O)c2cccs2)c1 (stereo not drawn)	/	11.0	11.0	4.1	1.6	-1.2	/
CCOCCCNC(=S)N1CCC(C(=O)c2ccc3c(c2)OCCO3)CC1	-0.6	-0.5	101.4*	-7.1	-3.0	1.7	18.9
CC1=CC(C)(C)Nc2ccc(OC(=O)CN3C(=O)CCC3=O)cc21	-260.6	6.0	64.5*	6.1	-4.4	86.8*	47.9*	CHOP UPR conf=92.0*
CCOC(=O)[C@H]1[C@H]2COc3ccccc3[C@@H]2N2C(=O)c3ccc(C)cc3NC(=O)[C@@]12C	/	-10.8	36.1*	11.3	0.3	0.2	18.5
COc1cc(-c2nc3ccc(N4CCN(C)CC4)cc3[nH]2)cc(OC)c1OC	-2.3	27.5	37.8*	-31.8	1.8	1.2	31.4*
COC(=O)C1(C(F)(F)F)C2C=CC(C2)N1S(=O)(=O)c1ccc(C)cc1 (stereo not drawn)	/	19.5	0.0	1.3	-3.7	1.8	/
Cc1ccc(N=C/C(C(=O)C(F)(F)F)=C(\O)c2cccs2)cc1	-10.4	-86.9	-359.5	-99.9	4.4	4.5	-148.4
Cc1cc(C)nc(NC2=NCC(=O)N2c2ccc(F)c(Cl)c2)n1	34.3	-27.6	39.8*	10.2	-4.1	-0.9	15.6
CCn1cc(C(=O)O)c(=O)c2cc(F)c(N3CCN(C(=S)NC(=O)c4ccc(OC)cc4)CC3)cc21	/	1.9	13.1	6.8	-3.3	2.4	/
Cc1ccc(NC(=O)CCC(=O)c2ccccc2)cc1	/	-0.6	/	/	/	/	/
COc1ccc(N2CCN(CCCn3c(=S)[nH]c4ccccc4c3=O)CC2)cc1	/	12.1	-309.1	-33.9	-6.9	0.5	-17.5
CCCn1c(N)c(C(=O)CSc2nc3ccccc3s2)c(=O)[nH]c1=O	10.1	-8.4	-432.9	-111.5	6.1	2.2	i
COC(=O)[C@@H](Cc1ccc(O)cc1)NC(=O)[C@H]1CCC(=O)N1C(=O)OCc1ccccc1	/	-5.1	-1.2	-4.4	-1.6	1.1	/
CCn1cc(C(=O)O)c(=O)c2cnc(N3CCN(C(=S)Nc4ccccc4Cl)CC3)nc21	-49.2	-46.6	3.6	6.7	-0.7	0.0	/
O=C(NC1=NCCS1)c1ccc(Cl)c(Cl)c1	/	-98.2	-254.5	-147.0	-6.2	2.7	-186.3
Cc1cc(C)cc(NC(=O)C(c2ccccc2)N2CCN(CC(=O)NC3CC3)CC2)c1 (stereo not drawn)	/	4.7	24.9	19.3	-2.9	1.6	/
CCc1nnc(NC(=O)CCC(=O)NC2CCCCCC2)s1	/	-1.3	4.7	0.5	-4.1	-3.1	/
Cc1nn(C)c(C)c1S(=O)(=O)N(CC(=O)Nc1nccs1)c1ccc(C(C)C)cc1	15.6	-0.5	12.8	14.6	-2.6	-1.4	/
CC(C)CCNC(=O)c1cn(CC(C)C)c(=O)c2c1c1ccccc1n2C	/	-0.5	-8.2	-5.7	0.7	1.3	/
CCOC(=O)c1cc(NC(=O)c2ccoc2C)cc(C(=O)OCC)c1	56.5	-6.9	36.5*	10.3	0.4	0.9	19.4
O=C(O)CCc1nn2c3ccccc3n(Cc3ccccc3F)c2nc1=O	-5.6	-5.3	40.5*	-20.5	-2.3	-0.6	-10.7
Cc1ccccc1NC(=S)N1CCN(Cc2ccc3c(c2)OCO3)CC1	-0.6	-2.9	0.1	-0.3	-2.6	9.2	/
NC(=S)N=Nc1c(O)n(Cc2ccccc2)c2ccccc12	8.9	10.2	44.7*	10.0	3.6	3.0	38.7*
CCN(CC)CC(O)c1ccc2ccc3ccc(O)cc3c2c1 (stereo not drawn)	/	-3.0	/	/	/	/	/
SMILES	CHOP inhibitor	Gli-Sufu block	697 NFkB inh	Jurkat NFkB inh	UPR XBP1 act	CHOP UPR activ	697 NFkB conf	others
CN(C)c1ccc(C(=O)OCc2ccccc2)cc1	50.0	-39.2	-34.2	-28.3	3.5	4.2	/
CCOC(=O)C1(CCc2ccccc2)CCN(Cc2ccn[nH]2)CC1	-1.3	11.6	-21.8	-2.3	-2.5	-0.5	/
N#CCSc1n[nH]c2nc3c(c(=O)n12)C1(CCCC1)Cc1ccccc1-3	5.9	8.6	37.0*	1.2	2.5	-1.1	3.5
CC(=O)c1cccc(S(=O)(=O)Nc2cc(C(F)(F)F)ccc2N2CCOCC2)c1	/	0.1	39.1*	11.5	-1.8	1.5	32.0*
NC(=O)c1ccccc1NC(=O)Nc1cccc(Cl)c1	12.8	-0.2	11.3	-16.3	2.1	14.2	/
O=C(/C=C/c1cccc(C(F)(F)F)c1)NNC(=O)c1ccncc1	/	-6.8	-24.1	-17.7	0.2	0.5	/
CC(=O)Nc1cc(C(=O)N2CCCC2)ccc1Sc1ccc(C)cc1	47.0	-3.2	37.8*	0.0	-1.0	1.2	15.3
CC1(C)Cc2c(sc3ncnc(NN)c23)CO1	/	-3.8	3.1	0.9	0.2	4.0	/
Nc1ccc(C(=O)OCc2nc3cc4ccccc4cc3[nH]2)cc1	-1.7	0.4	i	-41.9	-3.5	2.9	-381.4
CC1Cc2ccccc2N1S(=O)(=O)c1cnc(Cl)c(Cl)c1 (stereo not drawn)	-35.2	2.8	45.5*	-1.4	-5.2	0.2	33.2*
COc1ccc(S(=O)(=O)Nc2ccc(N(C)C(C)=O)cc2)cc1	23.7	-2.0	36.6*	2.5	-0.5	-2.5	18.6
Cc1ccc2c(c1)COc1c3ccc(C(=O)NCCO)cc3nn1-2	-27.6	-47.2	-252.1	-74.3	-1.2	1.9	-319.8
Cc1ccc(NC(=O)Cn2c(O)c(N=NC(N)=S)c3ccccc32)cc1	/	6.8	39.8*	-8.0	59.8*	17.2	-1.2
O=C(Nc1cccc(Cl)c1)Nc1ccccc1C(=O)O	-0.4	-42.0	-273.0	-115.4	0.1	1.1	-332.9
CC(=O)N1CCN(C(=O)c2cccc(S(=O)(=O)Nc3c(C)n(C)n(-c4ccccc4)c3=O)c2)CC1	/	-5.2	-31.9	-12.1	-0.4	-0.2	/
O=C(Cc1n[nH]c(=O)c2ccccc12)OCC(=O)c1ccccc1	/	-9.4	19.7	-8.2	-2.5	1.1	/
Clc1ccc(-c2cn3cc(Cl)ccc3n2)cc1	/	-110.7	-312.5	-104.2	-5.7	-2.8	-380.6
CC(=O)Nc1sc2c(c1C(c1ccc(F)cc1)N1CCOCC1)CCCC2 (stereo not drawn)	-7.9	8.5	36.5*	-5.5	-2.6	1.1	-18.9
